A short description of series [1]: Antiproliferative activity against human PC3 cells assessed as growth inhibition after 48 hrs by SRB assay. Type of series: functional. The conditions noted are these: PC-3, 48 h. The procedure, abridged:
(§1)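 Cells exposed 48 h at 37 °C, 5% CO2 to 0.25, 2.5, 25 and 250 µg/mL in DMSO/RPMI (final DMSO 0.1%); doxorubicin standard at 0.025–25 µg/mL. Plates fixed with 50% TCA before (T0) and after treatment; protein content read by sulforhodamine B at 540 nm. GI50 (µM) from nonlinear regression of concentration–response curves; triplicate.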

For a further series, the system named is U-251. Description: Antiproliferative activity against human U251 cells assessed as growth inhibition after 48 hrs by SRB assay. The class given is functional. The settings on record: U-251, 48 h. The procedure, abridged:
as §1

The next series concerns K562. Briefly: Antiproliferative activity against human K562 cells assessed as growth inhibition after 48 hrs by SRB assay. The conditions noted are these: K562, 48 h. The class given is functional. Put shortly: as §1
For orientation: The SRB assay estimates cell density from bound dye.

The test system of a further series is HT-29. Description: Antiproliferative activity against human HT-29 cells assessed as growth inhibition after 48 hrs by SRB assay. Type of series: functional. The conditions noted are these: HT-29, 48 h. Put shortly: as §1
In a further series the test system is NCI-H460. Description: Antiproliferative activity against human NCI-H460 cells assessed as growth inhibition after 48 hrs by SRB assay. The conditions noted are these: NCI-H460, 48 h. The class given is functional. The procedure, abridged:
as §1

Series [2] is described as follows: Antiproliferative activity against human UACC62 cells assessed as growth inhibition after 48 hrs by SRB assay. Type of series: functional. The settings on record: UACC-62, 48 h. Put shortly: as §1
A further series relates to MCF7. Description: Antiproliferative activity against human MCF7 cells assessed as growth inhibition after 48 hrs by SRB assay. The class given is functional. The settings on record: MCF7, 48 h. The procedure, abridged: as §1
Series [3] in a line: Antiproliferative activity against human NCI-ADR-RES cells assessed as growth inhibition after 48 hrs by SRB assay. Type of series: functional. Put shortly:
as §1

For series [4], the system named is 786-0. Briefly: Antiproliferative activity against human 786-0 cells assessed as growth inhibition after 48 hrs by SRB assay. Type of series: functional. The settings on record: 786-0, 48 h. The procedure, abridged:
as §1

Series [5] is described as follows: Antiproliferative activity against human HaCaT cells assessed as growth inhibition after 48 hrs by SRB assay. Type of series: cell-based. Put shortly: as §1
The subject of series [6] is 786-0. Briefly: Cell cycle arrest in human 786-0 cells assessed as accumulation at S phase at 1.25 nM after 24 hrs by propidium iodide based flow cytometric analysis (reference value: 14.6 +/- 1.3%). Type of series: functional. Background: Flow cytometry measures light scatter and fluorescence of single cells or particles in a stream.
The test system of series [7] is 786-0. Description: Cell cycle arrest in human 786-0 cells assessed as accumulation at Sub G1 phase at 1.25 nM after 24 hrs by propidium iodide based flow cytometric analysis (reference value: 3.0 +/- 0.7%). Type of series: functional.
Series [8] deals with 786-0. Description: Cell cycle arrest in human 786-0 cells assessed as reduction in G1 phase at 1.25 nM after 24 hrs by propidium iodide based flow cytometric analysis (reference value: 46.7 +/- 0.8%). Type of series: functional. Set-up: scale not given: the % may be the effect or the level left.
Series [9] deals with 786-0. Description: Cell cycle arrest in human 786-0 cells assessed as accumulation at G2/M phase at 1.25 nM after 24 hrs by propidium iodide based flow cytometric analysis (reference value: 35.7 +/- 0.9%). Type of series: functional.
A short description of series [10]: Antitumor activity against mouse EAT implanted in Balb/C mouse assessed as change in paw volume at 3 mg/kg, ip administered on day 3 post tumor inoculation measured on day 6 by plethysmometer analysis (reference value: 86.1 +/- 5.7%). The class given is functional.
Series [11] is described as follows: Antitumor activity against mouse EAT implanted in Balb/C mouse assessed as change in paw volume at 3 mg/kg, ip administered on day 3 post tumor inoculation measured on day 12 by plethysmometer analysis (reference value: 125.5 +/- 7.5%). Type of series: functional.
Series [12] can be described thus: Antitumor activity against mouse EAT implanted in Balb/C mouse assessed as change in paw volume at 3 mg/kg, ip administered on day 3 post tumor inoculation measured on day 15 by plethysmometer analysis (reference value: 166.5 +/- 6.0%). The class given is functional.
A short description of series [13]: Antitumor activity against mouse EAT implanted in Balb/C mouse assessed as change in paw volume at 3 mg/kg, ip administered on day 3 post tumor inoculation measured on day 3 by plethysmometer analysis (reference value: 40.2 +/- 7.0%). Type of series: functional.
The nature of series [14]: Antitumor activity against mouse EAT implanted in Balb/C mouse assessed as change in paw volume at 3 mg/kg, ip administered on day 3 post tumor inoculation measured on day 9 by plethysmometer analysis (reference value: 95.5 +/- 5.2%). Type of series: functional.
Series [15] is described as follows: Antitumor activity against mouse EAT implanted in Balb/C mouse assessed as change in paw volume at 40 mg/kg, po administered on day 3 post tumor inoculation measured on day 3 by plethysmometer analysis (reference value: 40.2 +/- 7.0%). Type of series: functional.
The nature of series [16]: Antitumor activity against mouse EAT implanted in Balb/C mouse assessed as change in paw volume at 40 mg/kg, po administered on day 3 post tumor inoculation measured on day 12 by plethysmometer analysis (reference value: 125.5 +/- 7.5%). Type of series: functional.
A short description of series [17]: Antitumor activity against mouse EAT implanted in Balb/C mouse assessed as change in paw volume at 40 mg/kg, po administered on day 3 post tumor inoculation measured on day 9 by plethysmometer analysis (reference value: 95.5 +/- 5.2%). Type of series: functional.
Series [18] can be described thus: Antitumor activity against mouse EAT implanted in Balb/C mouse assessed as change in paw volume at 40 mg/kg, po administered on day 3 post tumor inoculation measured on day 6 by plethysmometer analysis (reference value: 86.1 +/- 5.7%). The class given is functional.
Series [19] is described as follows: Antitumor activity against mouse EAT implanted in Balb/C mouse assessed as change in paw volume at 40 mg/kg, po administered on day 3 post tumor inoculation measured on day 15 by plethysmometer analysis (reference value: 166.5 +/- 6.0%). The class given is functional.

Bounds are passed on as bounds.

`C=CCNC(=S)N/N=C/c1cccs1`: the GI50 in [1] is above 100 µM; with U-251, above 100 µM; with K562, 6 µM; with HT-29 it was above 100 µM; with NCI-H460 it was above 100 µM; in [2] it was above 100 µM. For the same molecule, the results for the 50% growth inhibitory concentration (GI50) (in the series with MCF7; in [3]; with 786-0 [4]) were above 100 µM, above 100 µM and 21.2 µM, respectively. Further, the 50% growth inhibitory concentration (GI50) at 48 h in series [5] was above 100 µM.
Regarding `S=C(NCCc1ccccc1)N/N=C/c1cccs1`, the GI50 (in [1]; in the series with U-251; with K562; in the series on HT-29; in the series with NCI-H460; in series [2]) was above 100 µM in each case. Also, the 50% growth inhibitory concentration (GI50) (in the series with MCF7; in series [3]; with 786-0 [4]) was above 100 µM each time. Besides, the 50% growth inhibitory concentration (GI50) at 48 h in series [5] is above 100 µM.
Turning to `S=C(N/N=C/c1cccs1)Nc1ccccc1`, the concentration for 50% growth inhibition (GI50) in series [1] was above 100 µM; in the series on U-251, 74.7 µM; with K562, 16.7 µM; in the series on HT-29 it was above 100 µM; in the series on NCI-H460, above 100 µM; in [2], above 100 µM. The concentration for 50% growth inhibition (GI50) is 94.6 µM with MCF7, above 100 µM in series [3] and 50.4 µM in the series on 786-0 [4]. In series [5], the GI50 at 48 h is above 100 µM.
On to `S=C(N/N=C/c1cccs1)Nc1cccc2ccccc12`, for which the GI50 in [1] was above 100 µM; with U-251 it was 12.7 µM; with K562 it was 1.8 µM; with HT-29 it was above 100 µM; in the series with NCI-H460 it was above 100 µM; in series [2], above 100 µM. Besides, the values for the 50% growth inhibitory concentration (GI50) (in the series on MCF7; in series [3]; in the series on 786-0 [4]) were above 100 µM, 6.6 µM and 15.2 µM, respectively. The concentration for 50% growth inhibition (GI50) at 48 h in [5] is 82.4 µM.
`S=C(N/N=C/c1cccs1)Nc1cccnc1`: the 50% growth inhibitory concentration (GI50) in series [1] was above 100 µM; in the series on U-251, 26 µM; in the series with K562, 16.4 µM; with HT-29, above 100 µM; in the series on NCI-H460, 45.9 µM; in [2], above 100 µM. Also, the GI50 was above 100 µM in the series with MCF7, above 100 µM in series [3] and 5.6 µM in the series with 786-0 [4]. In series [5], the GI50 at 48 h was 45.4 µM.
Take `Cc1ccc(NC(=S)N/N=C/c2cccs2)cc1`: the 50% growth inhibitory concentration (GI50) in series [1] is 29.7 µM; in the series with U-251 it was 12.6 µM; in the series with K562, below 0.9 µM; with HT-29 it was above 100 µM; in the series on NCI-H460 it was 80.6 µM; in series [2] it was 16.8 µM. Further, the concentration for 50% growth inhibition (GI50) in the series with MCF7 is 38.6 µM; in series [3], 4.8 µM; in the series with 786-0 [4], 19.5 µM. For the same molecule, the concentration for 50% growth inhibition (GI50) at 48 h in [5] worked out at 17.6 µM.
Turning to `S=C(N/N=C/c1cccs1)Nc1ccc(Cl)cc1`, the GI50 in series [1] was above 100 µM; with U-251, 8.3 µM; in the series with K562, 2 µM; in the series with HT-29, above 100 µM; with NCI-H460, above 100 µM; in [2] it was 15.8 µM. Also, the results for the GI50 (with MCF7; in series [3]; in the series on 786-0 [4]) were above 100 µM, 2.8 µM and 7.4 µM, respectively. The concentration for 50% growth inhibition (GI50) at 48 h in [5] was found to be 14.7 µM.
With `COc1ccc(NC(=S)N/N=C/c2cccs2)cc1`, the GI50 in series [1] was above 100 µM; in the series on U-251, above 100 µM; with K562, 1.7 µM; in the series on HT-29, above 100 µM; with NCI-H460, above 100 µM; in [2], above 100 µM. The 50% growth inhibitory concentration (GI50) (in the series on MCF7; in series [3]; in the series with 786-0 [4]) was above 100 µM in each case. Further, the concentration for 50% growth inhibition (GI50) at 48 h in [5] is above 100 µM.
Regarding `CCc1ccc(NC(=S)N/N=C/c2cccs2)cc1`, the concentration for 50% growth inhibition (GI50) is above 100 µM in series [1]; above 100 µM in the series with U-251; 1.6 µM in the series with K562; above 100 µM in the series with HT-29; above 100 µM in the series with NCI-H460; above 100 µM in series [2]. Besides, the GI50 is above 100 µM in the series with MCF7, above 100 µM in series [3] and 82.6 µM with 786-0 [4]. Also, the GI50 at 48 h in [5] was determined as 17.6 µM.
As for `COc1cc2c(c(OC)c1OC)-c1ccc(OC)c(=O)cc1[C@@H](NC(C)=O)CC2` [COLCHICINE], the Activity is on record as 12.6% in the series with 786-0 [6], 8.9% in the series on 786-0 [7], 21.5% in the series with 786-0 [8] and 57.5% in the series on 786-0 [9].
For `COc1cccc2c1C(=O)c1c(O)c3c(c(O)c1C2=O)C[C@@](O)(C(=O)CO)C[C@@H]3O[C@H]1C[C@H](N)[C@H](O)[C@H](C)O1` [DOXORUBICIN], the Activity turned out to be 55.6% in series [10]; 39.6% in series [11]; 97.9% in series [12]; 43.7% in series [13]; 69.8% in series [14]. Further, the GI50 is 0.13 µM in series [1]; below 0.046 µM with U-251; below 0.046 µM in the series on K562; 0.3 µM with HT-29; below 0.046 µM in the series with NCI-H460; 0.05 µM in series [2]. Further, the GI50 in the series with MCF7 is below 0.046 µM; in [3] it was 0.21 µM; in the series on 786-0 [4], below 0.046 µM. The GI50 at 48 h in series [5] was below 0.046 µM.
Take `CN1C(C(=O)Nc2ccccn2)=C(O)c2ccccc2S1(=O)=O` [PIROXICAM]: the Activity in series [15] came to 42.2%; in [16], 34.9%; in series [17], 52.3%; in series [18] it was 57.2%; in series [19] it was 47.3%.

The term GI50 denotes the concentration at which growth is held to half of that of the control.

The values are drawn from ChEMBL document CHEMBL3734720, “Synthesis of thiophene-thiosemicarbazone derivatives and evaluation of their in vitro and in vivo antitumor activities” (Eur J Med Chem, 2015).
